Series [1] is described as follows: Selectivity for inhibition of thrombin over trypsin. A digest of the protocol: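 Ratio Ki(trypsin)/Ki(thrombin). Both Ki values came from chromogenic-substrate amidolytic assays, each derived by Cheng–Prusoff from IC50 or from velocity equations with and without inhibitor using the relevant Km.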
Series [2] can be described thus: Dissociation constant was evaluated. It counts as physicochemical.
Series [3] can be described thus: Concentration required to double the thrombin time in human plasma. It counts as functional.
Series [4] in a line: Concentration required to double the prothrombin time in human plasma. It counts as functional.
In the next series the target is Prothrombin (Homo sapiens, UniProt P00734). Description: In vitro inhibition of human thrombin.
A further series addresses T1, Serine protease 1 (Bos taurus, UniProt P00760).
T1 sequence (P00760 whole entry): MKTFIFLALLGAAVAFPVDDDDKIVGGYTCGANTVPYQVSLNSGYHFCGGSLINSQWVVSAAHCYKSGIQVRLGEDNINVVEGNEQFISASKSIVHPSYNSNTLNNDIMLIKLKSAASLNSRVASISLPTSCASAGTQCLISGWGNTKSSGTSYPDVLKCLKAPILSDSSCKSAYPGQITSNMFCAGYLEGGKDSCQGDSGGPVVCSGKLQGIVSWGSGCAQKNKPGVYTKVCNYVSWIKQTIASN
Kind of series: In vitro inhibition of bovine trypsin. The method, boiled down:
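Amidolytic assay of thrombin, trypsin and factor Xa activity with chromogenic substrates. Ki was derived by the Cheng–Prusoff relation from IC50, or from reaction velocity equations with and without inhibitor using the substrate Km. Thrombin-over-trypsin selectivity was taken as the ratio Ki(trypsin)/Ki(thrombin).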

A short description of series [5]: Concentration required to double the activated partial thromboplastin time in human plasma. It counts as functional.
A further series has as its target Coagulation factor X (Homo sapiens, UniProt P00742). Description: In vitro inhibition of Coagulation factor Xa. The method, boiled down: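 Amidolytic assay with a chromogenic substrate for factor Xa. Ki was derived by the Cheng–Prusoff relation from IC50 values, or from velocity equations with and without inhibitor using the substrate Km.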

Usually pKa stands for the pH at which an ionisable group is half protonated. Low values mean a group that gives up its proton readily, high ones a group that holds its proton tightly. One may read the Ki as a measure of affinity in units of concentration, obtained from inhibition or displacement. Higher therefore signals weaker binding.

Coagulation factor X, sequence (P00742 41-179 limits assumed): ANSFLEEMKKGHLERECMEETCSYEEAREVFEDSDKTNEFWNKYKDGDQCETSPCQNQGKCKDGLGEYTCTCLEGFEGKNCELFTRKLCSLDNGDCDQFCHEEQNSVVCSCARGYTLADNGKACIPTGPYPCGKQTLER
Coagulation factor X, sequence (P00742 235-488 limits assumed): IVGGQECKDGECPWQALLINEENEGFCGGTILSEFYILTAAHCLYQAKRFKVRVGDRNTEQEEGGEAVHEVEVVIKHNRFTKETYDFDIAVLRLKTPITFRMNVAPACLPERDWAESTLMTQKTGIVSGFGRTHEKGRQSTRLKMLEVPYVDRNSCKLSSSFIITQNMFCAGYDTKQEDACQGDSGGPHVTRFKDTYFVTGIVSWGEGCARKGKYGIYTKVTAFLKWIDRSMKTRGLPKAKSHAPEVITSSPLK

On to `Cc1ccc(NS(=O)(=O)Cc2cccc(C(F)(F)F)c2)c(=O)n1CC(=O)NCC1CCc2n[nH]cc2C1` (stereo not given), for which the Selectivity in series [1] worked out at 757. Moreover, in series [2], the pKa was 4. The compound further registered a TT in series [3] of 36.6 µM. In series [4], this compound registered a PT of 293 µM. The figures for the Ki at Prothrombin, at Serine protease 1 and at Coagulation factor X were 562 nM, 425 µM and 252 µM, respectively. Further, the “2x APTT” value in series [5] was determined as 447 µM.

`Cc1ccc(NS(=O)(=O)Cc2ccccc2)c(=O)n1CC(=O)NCC1CCc2n[nH]cc2C1` (stereo not given) showed a Selectivity in series [1] above 2940. In series [3], this compound had a TT of 5.2 µM. In series [4], this compound registered a PT of 30.6 µM. For the same compound, the Ki on Serine protease 1 is above 500 µM. Moreover, the “2x APTT” value in series [5] came to 20.5 µM.

In series [1], `Cc1ccc(NS(=O)(=O)Cc2ccc(F)cc2)c(=O)n1CC(=O)NC1CCc2nc(N)sc2C1` (stereo not given) gave a Selectivity above 8000. This compound also gave a pKa in series [2] of 6.1. In series [3], this compound came in with a TT of 5.1 µM. In series [4], the PT came out at 57.7 µM. For the same compound, the results for the inhibition constant Ki at Prothrombin, on Serine protease 1 and at Coagulation factor X were 100 nM, above 800 µM and above 300 µM, respectively. In series [5], the “2x APTT” value turned out to be 28.7 µM.

On to `Cc1ccc(NS(=O)(=O)Cc2ccc(F)cc2Cl)c(=O)n1CC(=O)NCC1CCc2n[nH]cc2C1` (stereo not given), for which the Selectivity in series [1] was above 1910. For the same compound, the pKa in series [2] turned out to be 4. This compound returned a TT in series [3] of 10.8 µM. For the same compound, the PT in series [4] turned out to be 120 µM. Also, the Ki on Prothrombin was 157 nM; on Serine protease 1 it was above 300 µM; at Coagulation factor X, 75 µM. The “2x APTT” value in series [5] was 50 µM.

In turn, `Cc1ccc(CS(=O)(=O)Nc2ccc(C)n(CC(=O)NCC3CCc4n[nH]cc4C3)c2=O)cc1` (stereo not given) returned a Selectivity in series [1] above 2900. In addition, the pKa in series [2] was found to be 4. Also, in series [3], the TT was determined as 3.4 µM. The PT in series [4] stood at 26.8 µM. The Ki at Prothrombin is 102 nM; on Serine protease 1 it was above 300 µM; at Coagulation factor X, 228 µM. In addition, the “2x APTT” value in series [5] turned out to be 18.8 µM.

Compound `Cc1ccc(NS(=O)(=O)Cc2ccc(F)cc2Cl)c(=O)n1CC(=O)NC1CCc2nc(N)sc2C1` (stereo not given) came in with a pKa in series [2] of 6.1. Moreover, the TT in series [3] was determined as 93.8 µM. For the same compound, the Ki on Prothrombin came out at 157 nM; on Serine protease 1, 1920 µM; on Coagulation factor X, 69 µM. Further, the “2x APTT” value in series [5] is 94 µM.

Regarding `CCCS(=O)(=O)Nc1ccc(C)n(CC(=O)NC2CCc3nc(N)sc3C2)c1=O` (stereo not given), in series [1], the Selectivity amounted to 28. In series [2], this compound yielded a pKa of 6.1. Besides, the results for the Ki on Prothrombin, at Serine protease 1 and at Coagulation factor X were 2300 nM, 64.3 µM and 200 µM, respectively.

Turning to `Cc1ccc(NS(=O)(=O)Cc2cccc(C(F)(F)F)c2)c(=O)n1CC(=O)NC1CCc2nc(N)sc2C1` (stereo not given), the Selectivity in series [1] is above 300. In addition, the pKa in series [2] stood at 6.1. For the same compound, in series [3], the TT amounted to 125 µM. For the same compound, the PT in series [4] was 435 µM. The Ki was above 200 µM on Serine protease 1 and 81 µM at Coagulation factor X. Further, in series [5], the “2x APTT” value came to 428 µM.

For `Cc1ccc(NS(=O)(=O)Cc2ccc(F)cc2)c(=O)n1CC(=O)N[C@H]1CCc2nc(N)sc2C1`, in series [1], the Selectivity was above 123. The compound also came in with a pKa in series [2] of 6.1. For the same compound, the Ki is above 700 µM at Serine protease 1 and 176 µM on Coagulation factor X.

Turning to `Cc1ccc(NS(=O)(=O)Cc2ccc(F)cc2)c(=O)n1CC(=O)NCC1CCc2n[nH]cc2C1` (stereo not given), the Selectivity in series [1] is 1720. This compound displayed a pKa in series [2] of 4. The compound further returned a TT in series [3] of 3.9 µM. Moreover, in series [4], the PT turned out to be 34 µM. Besides, the Ki on Prothrombin was determined as 149 nM; at Serine protease 1, 258 µM; on Coagulation factor X, 314 µM. Further, the “2x APTT” value in series [5] stood at 15.8 µM.

Regarding `Cc1ccc(NS(=O)(=O)Cc2ccccc2)c(=O)n1CC(=O)N[C@@H]1CCc2nc(N)sc2C1`, the Selectivity in series [1] came out at 3700. Moreover, the pKa in series [2] is 6.1. For the same compound, the Ki on Prothrombin stood at 71 nM; on Serine protease 1, 263 µM; on Coagulation factor X it was 225 µM. Moreover, in series [5], the “2x APTT” value stood at 9.52 µM.

The compound `Cc1ccc(CS(=O)(=O)Nc2ccc(C)n(CC(=O)NC3CCc4nc(N)sc4C3)c2=O)cc1` (stereo not given) gave a Selectivity in series [1] of 2460. The pKa in series [2] was 6.1. For the same compound, in series [3], the TT was 12 µM. Further, in series [4], the PT amounted to 56 µM. The Ki amounted to 100 nM at Prothrombin, 246 µM at Serine protease 1 and 80 µM on Coagulation factor X. The “2x APTT” value in series [5] is 31.3 µM.

`Cc1ccc(NS(=O)(=O)Cc2ccc(F)cc2)c(=O)n1CC(=O)NC1CCc2c(sc(=N)n2N)C1` (stereo not given): in series [1], the Selectivity turned out to be 201. The same compound registered a pKa in series [2] of 3.17. The results for the Ki at Prothrombin, at Serine protease 1 and on Coagulation factor X were 22 nM, 8.06 µM and 131 µM, respectively. Besides, the “2x APTT” value in series [5] is 22.6 µM.

In the case of `Cc1ccc(NS(=O)(=O)Cc2ccccc2)c(=O)n1CC(=O)NC1CCc2nc(N)sc2C1` (stereo not given), in series [1], the Selectivity was found to be 2170. Further, the TT in series [3] came out at 6.6 µM. In addition, in series [4], the PT stood at 41.4 µM. Moreover, the Ki was determined as 120 nM at Prothrombin and 92 µM on Coagulation factor X. For the same compound, in series [5], the “2x APTT” value came to 36.5 µM.

In series [1], `Cc1ccc(NS(=O)(=O)Cc2ccc(F)cc2)c(=O)n1CC(=O)N[C@@H]1CCc2nc(N)sc2C1` returned a Selectivity above 9090. Moreover, the pKa in series [2] is 6.1. The Ki at Prothrombin is 77 nM; on Serine protease 1, above 700 µM; at Coagulation factor X it was above 500 µM. Further, the “2x APTT” value in series [5] was found to be 20.1 µM.

Compound `CCCS(=O)(=O)Nc1ccc(C)n(CC(=O)NCC2CCc3nc(N)sc3C2)c1=O` (stereo not given) registered a pKa in series [2] of 6.5. Also, the affinity at Prothrombin, expressed as Ki, was 3800 nM.

For `CCCCS(=O)(=O)Nc1ccc(C)n(CC(=O)NC2CCc3nc(N)sc3C2)c1=O` (stereo not given), the Selectivity in series [1] is 38. For the same compound, in series [2], the pKa worked out at 6.1. For the same compound, the figures for the Ki at Prothrombin and at Coagulation factor X were 1340 nM and 179 µM, respectively.

In the case of `Cc1ccc(NS(=O)(=O)Cc2ccccc2)c(=O)n1CC(=O)NC1CCc2c(sc(=N)n2N)C1` (stereo not given), in series [1], the Selectivity was 65. In series [2], this compound returned a pKa of 3.17. Further, the Ki on Prothrombin was 42 nM; at Serine protease 1, 2.71 µM; on Coagulation factor X it was above 200 µM. In addition, the “2x APTT” value in series [5] was 2.4 µM.

As to `Cc1ccc(NS(=O)(=O)Cc2ccccc2)c(=O)n1CC(=O)N[C@H]1CCc2nc(N)sc2C1`, the Selectivity in series [1] came out at 253. This compound also came in with a pKa in series [2] of 6.1. For the same compound, the Ki came to 1160 nM on Prothrombin and 371 µM at Coagulation factor X.

The record behind these values is ChEMBL document CHEMBL1146655, “Novel thrombin inhibitors incorporating weakly basic heterobicyclic P1-arginine mimetics: optimization via modification of P1 and P3 moieties” (Bioorg Med Chem Lett, 2004).
